According to ChEMBL document CHEMBL4808178 (J Med Chem, 2021):
Calls of active or inactive are those of the source. No cut-off for these calls is given here.

How the values were obtained:
HT-29 = assay: Cytotoxicity against human HT-29 cells assessed as reduction in cell viability incubated for 72 hrs by MTT assay; assay type: functional, cell-based; details: HT-29, 72 h
HCT-116 [1] = assay: Cytotoxicity against human HCT-116 cells assessed as reduction in cell viability incubated for 72 hrs by MTT assay; assay type: functional, cell-based; details: HCT-116, 72 h
How it was run: (§1)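 About 5 × 10³ cells/well, seeded overnight at 37 °C, 5% CO₂, in DMEM or RPMI-1640 with 10% FBS and antibiotics. DMSO-dissolved compounds diluted in medium, exposure 72 h.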

PC-3 = assay: Cytotoxicity against human PC3 cells assessed as reduction in cell viability incubated for 72 hrs by MTT assay; assay type: functional, cell-based; details: PC-3, 72 h; how it was run: as §1
T-24 = assay: Cytotoxicity against human T24 cells assessed as reduction in cell viability incubated for 72 hrs by MTT assay; assay type: functional, cell-based; details: T-24, 72 h; how it was run: as §1
[2] = biological target: Dual specificity protein kinase CLK2 (Homo sapiens, UniProt P49760); assay: Inhibition of human CLK2 incubated for 2 hrs
L02 = assay: Cytotoxicity against human L02 cells assessed as reduction in cell viability incubated for 72 hrs by MTT assay; assay type: cell-based; details: L02, 72 h; how it was run: as §1
MCF7 = assay: Cytotoxicity against human MCF7 cells assessed as reduction in cell viability incubated for 72 hrs by MTT assay; assay type: functional, cell-based; details: MCF7, 72 h; how it was run: as §1
[3] = Volume of distribution in Sprague-Dawley rat at 25 mg/kg, po measured up to 48 hrs by LC-MS/MS analysis; assay type: ADME, organism-based; details: in vivo
How it was run: (§2)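 Overnight-fasted male SD rats (250−270 g, n = 3/group), single oral 25 mg/kg in 5% CMC-Na (reference sodium salt in phosphate buffer); plasma at 0.25–48 h (12 timepoints), stored −40 °C; LC−MS/MS with internal-standard calibration 3–3000 ng/mL; parameters fitted by model.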

[4] = Half life in Sprague-Dawley rat at 25 mg/kg, po measured up to 48 hrs by LC-MS/MS analysis; assay type: ADME, organism-based; details: in vivo
How it was run: (§3)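 Overnight-fasted male SD rats (about 250−270 g), three per group, single oral 25 mg/kg; test compound suspended in 5% CMC-Na, control as sodium salt in phosphate buffer. Blood sampled 0.25–48 h, plasma by centrifugation, stored −40 °C, quantified by LC−MS/MS against plasma standard curve (3–3000 ng/mL) with internal standard; model-fitted PK parameters.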

HCT-116 [5] = assay: Inhibition of cell stemness in human HCT116 cells assessed as inhibition of CD44+/CD133+ expression at 20 uM after 24 hrs by flow cytometry analysis; assay type: functional
How it was run: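 ALDH⁺ HCT-116 subpopulation sorted by flow cytometry; 2 × 10⁵ cells/well seeded overnight at 37 °C, 5% CO₂; treated 20 μM for 24 h (vehicle DMSO); stained with PE anti-CD133 and FITC anti-CD44 30 min; CD44⁺/CD133⁺ read by flow cytometry.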

[6] = biological target: T1, Aldehyde dehydrogenase 1A1 (Homo sapiens) (UniProt P00352); assay: Inhibition of ALDH1A1 in human HCT116 cells at 5 uM after 24 hrs by aldefluor staining based fluorescence analysis; assay type: cell-based; details: HCT-116
T1 sequence (whole entry): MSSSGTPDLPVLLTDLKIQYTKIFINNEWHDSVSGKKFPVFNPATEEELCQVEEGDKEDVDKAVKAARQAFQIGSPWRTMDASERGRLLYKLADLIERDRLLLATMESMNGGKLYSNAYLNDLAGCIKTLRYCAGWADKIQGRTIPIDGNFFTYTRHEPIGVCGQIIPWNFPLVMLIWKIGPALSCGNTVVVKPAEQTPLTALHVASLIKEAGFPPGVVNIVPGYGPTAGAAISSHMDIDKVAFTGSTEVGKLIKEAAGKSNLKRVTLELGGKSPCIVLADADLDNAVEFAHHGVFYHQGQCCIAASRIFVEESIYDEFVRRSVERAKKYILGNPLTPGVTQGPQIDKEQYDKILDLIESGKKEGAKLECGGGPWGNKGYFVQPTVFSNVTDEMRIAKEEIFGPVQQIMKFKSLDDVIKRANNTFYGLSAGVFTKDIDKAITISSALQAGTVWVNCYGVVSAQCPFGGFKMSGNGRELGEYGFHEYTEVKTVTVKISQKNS
How it was run: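 HCT-116 cells, 2 × 10⁵/well, grown overnight at 37 °C, 5% CO₂, then treated 24 h (vehicle DMSO). Aldefluor staining read in FITC channel by FACS for proportion of ALDH⁺ cells; DEAB-pretreated cells set baseline fluorescence.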

[7] = AUC(0 to infinity) in Sprague-Dawley rat at 25 mg/kg, po measured up to 48 hrs by LC-MS/MS analysis; assay type: ADME, organism-based; design: route oral, dose 25 mg/kg, time <=48; details: in vivo; how it was run: as §3
[8] = MRT(0 to infinity) in Sprague-Dawley rat at 25 mg/kg, po measured up to 48 hrs by LC-MS/MS analysis; assay type: ADME, organism-based; details: in vivo; how it was run: as §2
[9] = Cmax in Sprague-Dawley rat at 25 mg/kg, po measured up to 48 hrs by LC-MS/MS analysis; assay type: ADME, organism-based; design: route oral, dose 25 mg/kg, time <=48; details: in vivo; how it was run: as §3
HCT-116 [10] = assay: Inhibition of cell stemness in human HCT116 cells assessed as morphological alterations at 5 uM after 10 days by microscopic analysis; assay type: functional, cell-based; details: time 10.0 day
How it was run: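 Sorted ALDH⁺ HCT-116 cells, 800/well, in serum-free DMEM with B27 (1:50), EGF 20 ng/mL, β-FGF 10 ng/mL; co-incubated with compound (5 μM) or DMSO vehicle for 10 days; sphere number, diameter and morphology scored from microscopy images; mean ± SD, n = 3.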

HCT-116 [11] = assay: Induction of apoptosis in human HCT116 cells assessed as necrotic cells at 5 uM after 24 hrs by annexin V-FITC/propidium iodide staining based flow cytometry (reference value: 5.6%); assay type: functional
HCT-116 [12] = assay: Induction of apoptosis in human HCT116 cells assessed as early apoptotic cells at 5 uM after 24 hrs by annexin V-FITC/propidium iodide staining based flow cytometry (reference value: 1%); assay type: functional
HCT-116 [13] = assay: Induction of cell cycle arrest in human HCT116 cells assessed as accumulation at G0/G1 phase at 20 uM after 24 hrs by propidium iodide-staining based flow cytometry (reference value: 48.89%); assay type: functional
HCT-116 [14] = assay: Induction of cell cycle arrest in human HCT116 cells assessed as accumulation at S phase at 20 uM after 24 hrs by propidium iodide-staining based flow cytometry (reference value: 36.43%); assay type: functional
[15] = AUC(0 to t) in Sprague-Dawley rat at 25 mg/kg, po measured up to 48 hrs by LC-MS/MS analysis; assay type: ADME, organism-based; design: route oral, dose 25 mg/kg, time <=48; details: in vivo; how it was run: as §3
[16] = Tmax in Sprague-Dawley rat at 25 mg/kg, po measured up to 48 hrs by LC-MS/MS analysis; assay type: ADME, organism-based; details: in vivo; how it was run: as §2
[17] = Clearance in Sprague-Dawley rat at 25 mg/kg, po measured up to 48 hrs by LC-MS/MS analysis; assay type: ADME, organism-based; details: in vivo; how it was run: as §3
HCT-116 [18] = assay: Induction of apoptosis in human HCT116 cells assessed as viable cells at 5 uM after 24 hrs by annexin V-FITC/propidium iodide staining based flow cytometry (reference value: 88.3%); assay type: functional; details: read-out: Activity
[19] = MRT(0 to t) in Sprague-Dawley rat at 25 mg/kg, po measured up to 48 hrs by LC-MS/MS analysis; assay type: ADME, organism-based; details: in vivo; how it was run: as §2
HCT-116 [20] = assay: Induction of cell cycle arrest in human HCT116 cells assessed as accumulation at G2/M phase at 20 uM after 24 hrs by propidium iodide-staining based flow cytometry (reference value: 14.67%); assay type: functional
HCT-116 [21] = assay: Antitumor activity against human HCT116 cells xenografted in BALB/c athymic nude mouse assessed as tumor growth inhibition at 60 mg/kg, po administered twice daily for 4 weeks and measured every 3 days; assay type: functional; details: HCT-116, po, 672 h, read-out: TGI
How it was run: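 Male BALB/c athymic nude mice, 5 weeks old, 16−18 g, given 0.2 mL of 5 × 10⁷ cells/mL HCT-116 in right armpit. At about 100 mm³, randomized to groups of five; intragastric dosing twice daily for 4 weeks. Tumor volume and body weight every 3 days; tumors weighed after sacrifice; organs HE-stained.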

HCT-116 [22] = assay: Induction of apoptosis in human HCT116 cells assessed as late apoptotic cells at 5 uM after 24 hrs by annexin V-FITC/propidium iodide staining based flow cytometry (reference value: 5.1%); assay type: functional

Sequence of Dual specificity protein kinase CLK2 (P49760 whole entry): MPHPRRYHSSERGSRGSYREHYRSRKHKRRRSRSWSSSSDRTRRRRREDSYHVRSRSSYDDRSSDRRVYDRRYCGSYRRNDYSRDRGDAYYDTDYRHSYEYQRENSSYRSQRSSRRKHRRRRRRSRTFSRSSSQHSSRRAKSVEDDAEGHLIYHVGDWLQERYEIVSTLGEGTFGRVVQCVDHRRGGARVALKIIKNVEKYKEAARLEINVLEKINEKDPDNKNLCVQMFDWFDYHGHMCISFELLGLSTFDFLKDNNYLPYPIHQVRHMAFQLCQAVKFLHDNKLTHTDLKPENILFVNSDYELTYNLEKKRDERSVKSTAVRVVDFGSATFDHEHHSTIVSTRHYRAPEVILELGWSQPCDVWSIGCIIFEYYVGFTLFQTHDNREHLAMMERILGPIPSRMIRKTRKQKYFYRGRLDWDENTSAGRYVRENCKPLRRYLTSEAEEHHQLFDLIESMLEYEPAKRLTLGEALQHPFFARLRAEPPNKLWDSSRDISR

IC50 [2] [µM]	Compound	IC50 (HT-29) [µM]	IC50 (HCT-116 [1]) [µM]	IC50 (PC-3) [µM]	IC50 (T-24) [µM]	IC50 (L02) [µM]	IC50 (MCF7) [µM]	other results
0.0247	O=C(NCCBr)c1ccc2c(c1)nc(Nc1cccc(Cl)c1)c1ccncc12	8.01	28.1	8.76	8.95	66.7	14.9	
0.0196	NCCNC(=O)c1ccc2c(c1)nc(Nc1cccc(Cl)c1)c1ccncc12	11.4	7.26	5.48	14.4	111	4.88	
0.0097	COC(=O)CCNC(=O)c1ccc2c(c1)nc(Nc1cccc(Cl)c1)c1ccncc12	3.52	8.13	9.94	10.7	> 200	4.51	

More lines, now with the values behind:

Compound	IC50 [2] [µM]	IC50 (HT-29) [µM]	IC50 (HCT-116 [1]) [µM]	IC50 (PC-3) [µM]	IC50 (T-24) [µM]	IC50 (L02) [µM]	IC50 (MCF7) [µM]	other results
O=C(O)c1ccc2c(c1)nc(Nc1cccc(Cl)c1)c1ccncc12 [SILMITASERTIB]		16	13.2	12.8	12.9	23	15.3	Vd [3]: 2.39 L/kg; half-life [4]: 5.82 h; inhibition at 20 µM (HCT-116 [5]): 58%; inhibition [6]: 61%; AUC(0-inf) [7]: 40 µg·h/mL; MRT inf [8]: 6.52 h; Cmax [9]: 6.79 µg/mL; inhibition (HCT-116 [10]): Active; Activity (HCT-116 [11]): 4.2%; Activity (HCT-116 [12]): 6.8%; Activity (HCT-116 [13]): 62.48%; Activity (HCT-116 [14]): 26.31%; AUC(0-t) at 48 h [15]: 38.9 µg·h/mL; Tmax [16]: 2 h; CL/F [17]: 0.63 L/h/kg; viability at 5 µM (HCT-116 [18]): 80.7%; MRT last at 48 h [19]: 6.45 h; Activity (HCT-116 [20]): 11.21%; inhibition in vivo at 60 mg/kg (HCT-116 [21]): 15%; Activity (HCT-116 [22]): 8.3%
O=C(OCCF)c1ccc2c(c1)nc(Nc1cccc(Cl)c1)c1ccncc12	0.00106	7.8	4.28	6.4	5.91	57.8	5.98	
O=C(OCCO)c1ccc2c(c1)nc(Nc1cccc(Cl)c1)c1ccncc12	0.00238	10.9	10.9	9.15	16.6	45.1	15.2	
O=C(OCC(F)F)c1ccc2c(c1)nc(Nc1cccc(Cl)c1)c1ccncc12	0.00154	8.09	7.52	22.1	22.7	83.9	9.85	
O=C(O)CCCNC(=O)c1ccc2c(c1)nc(Nc1cccc(Cl)c1)c1ccncc12		14.5	24.8	4.2	21.1	32.2	19.6	
CC(=O)c1cc2c(o1)C(=O)c1ccccc1C2=O [NAPABUCASIN]								inhibition at 20 µM (HCT-116 [5]): 89%; inhibition (HCT-116 [10]): Active
O=C(NCCN1CCOCC1)c1ccc2c(c1)nc(Nc1cccc(Cl)c1)c1ccncc12	0.0219	13.4	7.98	3.28	8.73	37.8	11	
O=C(OCCI)c1ccc2c(c1)nc(Nc1cccc(Cl)c1)c1ccncc12	0.00169	17.1	17.7	10	17.5	43.5	10.7	
O=C(OCCc1ccccn1)c1ccc2c(c1)nc(Nc1cccc(Cl)c1)c1ccncc12		9.52	6.91	11	22.5	24.9	10.1	
